From ChEMBL document CHEMBL1255303, “In vitro and in vivo antifungal activities of T-2307, a novel arylamidine” (2008)
In brackets after ≈: the same amount, converted by molar mass. Activity calls are given as the source filed them. The calls are words filed in the database; no cut-off is given here. Starred links: 1 amine or outer side, 2 acyl side, 3 side chain; linkers in the order of their positions; H or OH if unused. Positions of bridges follow the written chain, without caps; N, C: chain ends. Non-standard residues stand in square brackets, D forms with d. Residues, ends and D or L forms follow the SMILES beside them. *: point of attachment. hTyr(3S-OH,4S-OH,3'-OSO3H) = N[C@H](C(=O)O)[C@H](O)[C@@H](O)c1ccc(O)c(OS(=O)(=O)O)c1; Orn(4R-OH,5R-OH) = O=C([C@H](C[C@@H](O)[C@@H](O)N[*:3])N[*:1])[*:2]; Pro(3S-OH,4S-Me) = C[C@H]1CN[C@H](C(=O)O)[C@H]1O; X1 = CCCCCOc1ccc(-c2cc(-c3ccc(C(=O)*)cc3)no2)cc1; Gln(3R-OH) = NC(=O)C[C@@H](O)[C@H](N)C(=O)O; Hyp = O=C(O)[C@@H]1C[C@@H](O)CN1

Experiments:
Candida albicans [1] = assay: Antifungal activity against Candida albicans ATCC 10261 after 48 hrs by broth microdilution method; type: functional; conditions: ATCC 10261, 48 h
How it was run: (§1)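 CLSI M27-A2 (yeasts) / M38-A (moulds) broth microdilution in RPMI 1640 buffered to pH 7.0 with 0.165 M MOPS. Malassezia furfur got the same medium supplemented with glucose, bile salts, glycerol, glycerol monostearate and Tween 20. Final inoculum 0.65 × 10^3–2.5 × 10^3 CFU/ml for yeasts and 0.87 × 10^4–3.8 × 10^4 CFU/ml for filamentous fungi. Incubation at 35°C except M. racemosus and F. solani, which were held at 30°C.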

Candida albicans [2] = assay: Antifungal activity against Candida albicans clinical isolates after 48 hrs by broth microdilution method; type: functional
How it was run: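 Clinical isolates from Japanese hospitals or culture collections were tested by broth microdilution in RPMI 1640-MOPS. Inoculum was 0.57 × 10^3–2.5 × 10^3 CFU/ml for yeasts and 0.4 × 10^4–3.3 × 10^4 CFU/ml for filamentous fungi. Incubation was at 35°C for about 48 h, or 72 h where footnoted. Results were summarised as MIC range, MIC50 and MIC90.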

Candida albicans [3] = assay: Antifungal activity against Candida albicans TIMM 1623 after 48 hrs by broth microdilution method; type: functional; conditions: TIMM 1623, 48 h; how it was run: as §1
Cryptococcus neoformans [4] = assay: Antifungal activity against Cryptococcus neoformans ATCC 90112 infected ICR mouse after 9 days; type: functional; conditions: ATCC 90112, 216 h
How it was run: (§2)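 Male ICR mice, 4 weeks old and SPF, were made neutropenic with intraperitoneal cyclophosphamide. The schedule was 200 mg/kg on day −3 (day −4 for Cryptococcus) plus 100 mg/kg on day +1. Infection was by tail-vein injection of 0.2 ml suspension: C. albicans 3.0 × 10^4, C. neoformans 9.1 × 10^4, A. fumigatus conidia 8.4 × 10^4 CFU/mouse. Drugs were given subcutaneously once daily for 7 days from 2 h post-infection; controls received saline. Groups had 8–10 mice.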

Cryptococcus neoformans [5] = assay: Antifungal activity against Cryptococcus neoformans ATCC 90112 infected ICR mouse assessed as delay in mortality of mouse at 0.1 mg/kg after 9 days; type: functional, organism-based; set-up: dose 0.1 mg/kg; how it was run: as §2
Candida albicans [6] = assay: Antifungal activity against Candida albicans TIMM 1623 infected ICR mouse assessed as delay in mortality of mouse at 0.01 mg/kg after 6 days; type: functional, organism-based; set-up: dose 0.01 mg/kg; how it was run: as §2
Cryptococcus neoformans [7] = assay: Antifungal activity against Cryptococcus neoformans ATCC 90112 infected ICR mouse assessed as delay in mortality of mouse at 0.3 mg/kg after 9 days; type: functional, organism-based; set-up: dose 0.3 mg/kg; how it was run: as §2
Candida albicans [8] = assay: Antifungal activity against Candida albicans TIMM 1623 infected ICR mouse assessed as delay in mortality of mouse at 0.1 mg/kg after 6 days; type: functional, organism-based; set-up: dose 0.1 mg/kg; how it was run: as §2
Candida albicans [9] = assay: Antifungal activity against Candida albicans TIMM 1623 infected ICR mouse assessed as delay in mortality of mouse at 0.2 mg/kg after 6 days; type: functional, organism-based; set-up: dose 0.2 mg/kg; how it was run: as §2

| SMILES | MFC (Candida albicans [1]) | MIC (Candida albicans [1]) | MIC (Candida albicans [2]) | MIC50 (Candida albicans [2]) | MIC90 (Candida albicans [2]) | MFC (Candida albicans [3]) | MIC (Candida albicans [3]) | ED50 (Cryptococcus neoformans [4]) | Activity (Cryptococcus neoformans [5]) | Activity (Candida albicans [6]) | Activity (Cryptococcus neoformans [7]) | Activity (Candida albicans [8]) | Activity (Candida albicans [9]) |
| --- | --- | --- | --- | --- | --- | --- | --- | --- | --- | --- | --- | --- | --- |
| C[C@@H](c1ncncc1F)[C@](O)(Cn1cncn1)c1ccc(F)cc1F [VORICONAZOLE] | > 64 µg/mL | 0.0039 µg/mL (≈ 0.0112 µM) | 0.0039 µg/mL (≈ 0.0112 µM) | 0.0039 µg/mL (≈ 0.0112 µM) | 0.0078 µg/mL (≈ 0.0223 µM) | > 64 µg/mL | 0.0039 µg/mL (≈ 0.0112 µM) | – | – | – | – | – | – |
| OC(Cn1cncn1)(Cn1cncn1)c1ccc(F)cc1F [FLUCONAZOLE] | > 64 µg/mL | 0.125 µg/mL (≈ 0.408 µM) | 0.125 µg/mL (≈ 0.408 µM) | 0.125 µg/mL (≈ 0.408 µM) | 0.25 µg/mL (≈ 0.816 µM) | > 64 µg/mL | 0.125 µg/mL (≈ 0.408 µM) | – | – | – | – | – | – |
| N=C(N)c1ccc(OCCCC2CCN(CCCOc3ccc(C(=N)N)cc3)CC2)cc1 | > 64 µg/mL | 0.001 µg/mL (≈ 0.00229 µM) | – | 0.0005 µg/mL (≈ 0.00114 µM) | 0.002 µg/mL (≈ 0.00457 µM) | > 64 µg/mL | 0.001 µg/mL (≈ 0.00229 µM) | 0.117 mg/kg | Active | Active | – | – | – |
| C[C@@H]1[C@H](O)[C@@H](C)/C=C/C=C/C=C/C=C/C=C/C=C/C=C/[C@H](O[C@@H]2O[C@H](C)[C@@H](O)[C@H](N)[C@@H]2O)C[C@@H]2O[C@](O)(C[C@@H](O)C[C@@H](O)[C@H](O)CC[C@@H](O)C[C@@H](O)CC(=O)O[C@H]1C)C[C@H](O)[C@H]2C(=O)O [AMPHOTERICIN B] | 2 µg/mL (≈ 2.16 µM) | 1 µg/mL (≈ 1.08 µM) | – | 2 µg/mL (≈ 2.16 µM) | 2 µg/mL (≈ 2.16 µM) | > 1 µg/mL | 1 µg/mL (≈ 1.08 µM) | 0.199 mg/kg | – | – | Active | Active | – |
| CCCCCOc1ccc(-c2cc(-c3ccc(C(=O)N[C@H]4C[C@@H](O)[C@@H](O)NC(=O)[C@@H]5[C@@H](O)[C@@H](C)CN5C(=O)[C@H]([C@H](O)CC(N)=O)NC(=O)[C@H]([C@H](O)[C@@H](O)c5ccc(O)c(OS(=O)(=O)O)c5)NC(=O)[C@@H]5C[C@@H](O)CN5C(=O)[C@H]([C@@H](C)O)NC4=O)cc3)no2)cc1 [MICAFUNGIN] (X1-[Orn(4R-OH,5R-OH)]T[Hyp][hTyr(3S-OH,4S-OH,3'-OSO3H)][Gln(3R-OH)][Pro(3S-OH,4S-Me)]; lactam 1-C) | 0.25 µg/mL (≈ 0.197 µM) | 0.0313 µg/mL (≈ 0.0246 µM) | – | 0.0625 µg/mL (≈ 0.0492 µM) | 0.125 µg/mL (≈ 0.0984 µM) | 4 µg/mL (≈ 3.15 µM) | 0.0625 µg/mL (≈ 0.0492 µM) | – | – | – | – | – | Active |
